Results as given in ChEMBL document CHEMBL1287718, “1-Benzyl derivatives of 5-(arylamino)uracils as anti-HIV-1 and anti-EBV agents” (Bioorg Med Chem, 2010).

Legend:
Human gammaherpesvirus 4 = experiment: Antiviral activity against Epstein-Barr virus infected in human Akata cells assessed as virus induced cytopathic effects by XTT assay; type: functional, organism-based; conditions: human gammaherpesvirus 4, Akata
How it was run: (§1)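 EC50 is the concentration that reduces virus replication by 50%. CC50 is the concentration giving 50% loss of viability in uninfected cells. Both are calculated by linear regression analysis. The selectivity index is CC50 divided by EC50.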

[1] = Selectivity index, ratio of CC50 for human Akata cells to EC50 for Epstein-Barr virus infected in human Akata cells; type: toxicity, cell-based; conditions: read-out: Ratio CC50/EC50; how it was run: as §1
[2] = Cytotoxicity against human Akata cells assessed as cell viability by XTT assay; type: cell-based; how it was run: as §1
[3] = test system: Human immunodeficiency virus 1; experiment: Antiviral activity against Human immunodeficiency virus 1 infected in human CEM-SS cells assessed as virus induced cytopathic effects; type: functional, organism-based; conditions: Human immunodeficiency virus 1, CEM-SS; how it was run: as §1
[4] = Cytotoxicity against human CEM-SS cells assessed as cell viability by XTT assay; type: cell-based; how it was run: as §1
[5] = Selectivity index, ratio of CC50 for human CEM-SS cells to EC50 for Human immunodeficiency virus 1 infected in human CEM-SS cells; type: toxicity, cell-based; conditions: read-out: Ratio CC50/EC50; how it was run: as §1

O=c1[nH]c(=O)n(Cc2cccc(Cl)c2)cc1Nc1ccccc1
EC50 (Human gammaherpesvirus 4): 20 µM
selectivity ratio [1]: > 5
CC50 [2]: > 100 µM

Cc1cc(C)cc(Cn2cc(Nc3ccccc3)c(=O)[nH]c2=O)c1
EC50 [3]: 11.9 µM
EC50 (Human gammaherpesvirus 4): > 20 µM
CC50 [4]: > 200 µM
selectivity ratio [1]: < 4.8
CC50 [2]: 96.2 µM
selectivity ratio [5]: > 16.8

O=c1[nH]c(=O)n(Cc2cccc(Oc3ccccc3)c2)cc1Nc1ccccc1
EC50 [3]: > 100 µM
EC50 (Human gammaherpesvirus 4): 2.3 µM
CC50 [4]: > 100 µM
selectivity ratio [1]: > 43
CC50 [2]: > 100 µM

O=c1[nH]c(=O)n(Cc2ccc(Cl)cc2Cl)cc1NCCc1ccccc1
EC50 [3]: 42.7 µM
EC50 (Human gammaherpesvirus 4): 67.2 µM
CC50 [4]: > 100 µM
selectivity ratio [1]: > 1.5
CC50 [2]: > 100 µM
selectivity ratio [5]: > 2.34

Cc1cn([C@H]2C[C@H](N=[N+]=[N-])[C@@H](CO)O2)c(=O)[nH]c1=O [ZIDOVUDINE]
EC50 [3]: 0.008 µM
CC50 [4]: > 1 µM
selectivity ratio [5]: > 125

O=c1[nH]c(=O)n(Cc2ccc(Cl)cc2Cl)cc1NCc1ccccc1
EC50 [3]: 54.6 µM
EC50 (Human gammaherpesvirus 4): 39.6 µM
CC50 [4]: > 100 µM
selectivity ratio [1]: 2.4
CC50 [2]: 96.3 µM
selectivity ratio [5]: > 1.8

Cc1ccccc1Cn1cc(Nc2ccccc2)c(=O)[nH]c1=O
EC50 [3]: > 100 µM
EC50 (Human gammaherpesvirus 4): 12 µM
CC50 [4]: > 100 µM
selectivity ratio [1]: > 8.3
CC50 [2]: > 100 µM

Cc1ccc(Nc2cn(Cc3ccc(Cl)cc3Cl)c(=O)[nH]c2=O)cc1
EC50 (Human gammaherpesvirus 4): 43.3 µM
selectivity ratio [1]: 2.1
CC50 [2]: 92.3 µM

Cc1cc(C)cc(Cn2cc(NCc3ccccc3)c(=O)[nH]c2=O)c1
EC50 [3]: 9.5 µM
CC50 [4]: 168 µM
selectivity ratio [5]: 17.8

Cc1cccc(Cn2cc(Nc3ccccc3)c(=O)[nH]c2=O)c1
EC50 [3]: 44.7 µM
EC50 (Human gammaherpesvirus 4): 99.1 µM
CC50 [4]: > 200 µM
selectivity ratio [1]: > 1
CC50 [2]: > 100 µM
selectivity ratio [5]: > 4.5

O=c1[nH]c(=O)n(Cc2ccccc2)cc1Nc1ccccc1
EC50 [3]: > 100 µM
CC50 [4]: > 100 µM

O=c1[nH]c(=O)n([C@H]2CO[C@@H](CO)O2)cc1I
EC50 (Human gammaherpesvirus 4): 0.033 µM
selectivity ratio [1]: > 3030
CC50 [2]: > 100 µM
